High-throughput results as filed in PubChem.
hIAP activ – human IAP activators, primary screen, biochemical, luminescence, uHTS; Intestinal-type alkaline phosphatase (Homo sapiens), P09923; purified human IAP, CDP-Star luminescence, 30 min; active compounds read high; 1 = vehicle-only enzyme, 0 = enzyme-free background; activation factor at 10 µM; 0.16% of 330,000 active; AID 2524, 2010;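 active means activation factor of the enzyme at least 2-fold when tested at 20 µM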
Target sequence (P09923 whole entry, looked up): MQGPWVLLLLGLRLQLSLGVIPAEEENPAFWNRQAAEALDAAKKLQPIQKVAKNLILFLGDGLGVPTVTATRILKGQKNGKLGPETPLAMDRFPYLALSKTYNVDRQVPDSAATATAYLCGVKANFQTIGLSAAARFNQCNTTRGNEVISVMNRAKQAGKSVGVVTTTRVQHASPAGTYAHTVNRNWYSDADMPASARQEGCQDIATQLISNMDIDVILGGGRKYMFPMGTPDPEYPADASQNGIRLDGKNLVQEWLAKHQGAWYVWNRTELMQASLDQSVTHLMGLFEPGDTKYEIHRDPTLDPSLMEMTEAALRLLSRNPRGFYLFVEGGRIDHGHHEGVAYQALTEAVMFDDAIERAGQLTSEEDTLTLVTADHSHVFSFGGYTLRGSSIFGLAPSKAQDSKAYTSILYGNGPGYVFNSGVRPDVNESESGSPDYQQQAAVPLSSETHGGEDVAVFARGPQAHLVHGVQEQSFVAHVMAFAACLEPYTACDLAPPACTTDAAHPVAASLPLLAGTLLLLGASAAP
mIAP act – activators of mouse IAP, primary screen, biochemical, luminescence, uHTS; muIAP, CDP-Star luminescence, 30 min; active compounds read high; 1 = vehicle-only enzyme signal, 0 = enzyme-free wells; activation factor at 10 µM; 0.24% of 330,000 active; AID 2805, 2010;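 active means activation factor of at least 2 at 20 µM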
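Assay system: mouse IAP enzyme / Compound: DMSO-dissolved test compounds / Timing: 30 min, room temperature / Measured by: luminescence from enzymatic CDP-Star hydrolysis / Control set: DMSO-only wells, enzyme-free buffer wells as negative control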
mIAP block – inhibitors of mouse IAP, primary screen, biochemical, luminescence, uHTS; 0.2% of 330,000 active; inhibition, % at 10 µM; purified mouse IAP, CDP-Star luminescence, 30 min; intestinal alkaline phosphatase [Mus musculus]; AID 2806, 2010;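 active means inhibition of at least 40% at 10 µM in the primary screen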;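 further: plate controls were DMSO with enzyme for no effect and no enzyme wells for full effect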
hIAP block – human IAP inhibitors, primary screen, biochemical, luminescence, uHTS. inhibition, % at 10 µM. 0.12% of 330,000 active. AID 2544, 2010. purified IAP, CDP-Star luminescence, 30 min;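 active means inhibition reaching a set limit with compound at 10 µM in the primary screen, cut at about 35% in these data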;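 further: plate controls were DMSO wells with enzyme for no effect and no-enzyme buffer wells for full effect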
bIAP act – bovine intestinal alkaline phosphatase activators, primary screen, biochemical, bovine IAP, CDP-star luminescence | 0.17% of 200,000 active | purified bovine IAP, 30 min; active compounds read high; fold of DMSO-control signal, blank-subtracted | activation factor at 20 µM;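 active means activation factor of 2 or more at 20 µM, a signal rise over negative controls twice the positive control's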
bIAP inh – bovine intestinal alkaline phosphatase inhibitors, primary screen, selectivity assay for TNAP inhibitor project, biochemical, bovine IAP, CDP-star luminescence; alkaline phosphatase, intestinal [Bos taurus]; purified bovine IAP, 30 min; inhibition, % at 20 µM; 190,000 tested, under 10 active;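 active means over 50% inhibition of intestinal alkaline phosphatase at 20 µM in the single-dose screen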
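Assay system: bovine IAP enzyme; medium: DEA buffer 100 mM, pH 9.8, with MgCl2 1.0 mM, ZnCl2 0.02 mM; doses: 20 µM single dose; incubation: enzyme reaction for 30 min at room temperature; detection: CDP-star luminescence signal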
The depositor's hits bear a star; i = inactive; . = no result shown. This is a sample that favours compounds with a hit; in the whole collection about 0.72% have one here.

SMILES	hIAP activ	mIAP act	mIAP block	hIAP block	bIAP act	bIAP inh
CN1CCS/C1=C/C=C1\SC(=S)N(CC(=O)O)C1=O	0.73	0.7	30	27	0.4	.
CC[C@H](C)Cc1cn([C@@H](CCCCNC(=O)OC(C)(C)C)C(=O)NCCCCCCCCCCC(=O)N2CCN(C(=O)OC(C)(C)C)CC2)nn1	0.97	2.2*	-119	3	.	.
Cc1cccc(OCC(=O)N(C)c2c(N)n(Cc3ccccc3)c(=O)[nH]c2=O)c1C	1	0.99	1	-3	.	.
Cc1ccc2nc(NCc3ccccc3)[nH]c2c1	.	.	.	.	2.8*	-177
S=C(Nc1ccc(Br)cc1)NC1CCCC1	1.2	2.1*	-107	-18	1.1	-11
Cc1ccccc1C(=O)NC(CC(C)C)C(=O)OCC(=O)c1c(N)n(C)c(=O)n(C)c1=O (stereo not drawn)	1.1	1	-4	-7	2.1*	-105
COc1ccc(N2CCN(C(=O)CCC(=O)NNc3nc4ccccc4c4nc(C)nn34)CC2)cc1	2	0.99	1	-99	.	.
C/C(N)=C(/C#N)C(=O)CSc1nnc(COc2ccccc2Cl)o1	0.91	0.89	11	9	2.1*	-108
COc1cc(C2c3c(-c4ccccc4O)n[nH]c3C(=O)N2Cc2ccco2)cc(OC)c1OC (stereo not drawn)	1.9	0.94	6	-92	.	.
COc1ccc2c(c1)c1nnc(SCC(=O)N3CCCCC3C)nc1n2C (stereo not drawn)	.	.	.	.	1	5
Cc1ccc(-n2c(SCC(N)=O)nnc2-c2cccnc2)c(C)c1	0.99	2*	-103	1	1	3
CCOc1ccc(NC(=O)Nc2cc(C(=O)O)ccc2N2CC3CC(C2)c2cccc(=O)n2C3)cc1 (stereo not drawn)	1.2	1.1	-5	-16	.	.
O=C(NCC1CCN(Cc2cccc(Cl)c2)CC1)Nc1ccc(Cl)cc1	1.4	3.1*	-210	-42	.	.
Cc1ccc(S(=O)(=O)N2CCOCC2)cc1C(=O)OCC(=O)NC1CC1	1	1.1	-12	-4	.	.
O=C(Nc1ccc(Cl)cc1)NC1CCCC1Cc1ccco1 (stereo not drawn)	1.2	2.8*	-178	-16	1.1	-10
CCCCSCCCNC(=O)Nc1ccc(C)c(C)c1	1.3	2.7*	-173	-28	1	-3
C[C@@H](C(=O)Nc1ccc(SC(F)F)cc1)N1C(=O)C2CCCCC2C1=O (stereo partly drawn)	0.89	1.1	-10	11	.	.
CC(=O)NNC(=S)NC(=O)C(c1ccccc1)c1ccccc1	0.99	0.97	3	1	2.7*	-172
Cn1c(=O)c2c(nc(N/N=C/c3ccco3)n2C)n(C)c1=O	1.4	0.94	6	-35	2.1*	-108
Cc1nn(-c2ccccc2)c(C)c1/C=C/C(=O)OCC(=O)Nc1ncc(Cl)cc1Cl	0.95	1.1	-11	5	11*	i
CCc1cccc(NC(=O)CCNS(=O)(=O)c2ccc3[nH]c(=O)oc3c2)c1	0.87	0.81	19	13	.	.
CC(/C=C/c1ccco1)=N\NC(=O)c1cc(C)[nH]n1	1.2	0.59	41*	-22	1.2	-25
CC(C)(C)c1ccc(/C=N/N2C(=O)CSC2=S)cc1	1.2	0.8	20	-20	.	.
Cc1cc(-c2nn(-c3ccccc3F)cc2CNCCc2cnc[nH]2)c(C)s1	1.5	1.1	-9	-53	3*	-198
O=C(NCCN1CCN(Cc2ccccc2)CC1)Nc1cc(Cl)cc(Cl)c1	1	2*	-102	-4	.	.
SMILES	hIAP activ	mIAP act	mIAP block	hIAP block	bIAP act	bIAP inh
S=C(NCc1ccco1)Nc1ccc(Cl)c(Cl)c1	1.1	2.3*	-130	-11	0.8	24
O=C(CSc1nc2ccccc2o1)NC1CCS(=O)(=O)C1 (stereo not drawn)	0.79	1	-4	21	.	.
CCOP(=O)(OCC)C(NC(=O)Nc1ccc(Cl)cc1)c1ccccc1 (stereo not drawn)	1.3	2*	-103	-33	1	2
O=C1C2CCCN2C(=O)N1CCN1CCN(CCO)CC1 (stereo not drawn)	0.98	1	-5	2	2.7*	-173
Cc1noc(C)c1S(=O)(=O)N(C)C[C@H]1Oc2ccc(NC(=O)NC3CCCCC3)cc2C(=O)N([C@H](C)CO)C[C@@H]1C	0.98	2.6*	-157	2	.	.
CC(=O)Nc1nc(-c2cccs2)cs1	0.96	1	-2	4	0.9	13
Cc1cccc(C)c1Nc1ncnc(N)c1[N+](=O)[O-]	0.79	0.99	1	22	0.8	16
CCN(CC)C(=O)c1ccc(/C=C/c2c[nH]c3ccccc23)[n+](C)c1	1	0.9	10	-2	1	0
Cc1ccc(S(=O)(=O)CC(=O)c2cc3cccc(C)c3oc2=O)cc1	0.77	0.88	12	24	.	.
CCOC(=O)/C(=C\c1ccc(OC(F)F)cc1)C1=Nn2c(nnc2-c2ccc(Cl)cc2)SC1	.	.	.	.	1.4	-39
CC1CN(S(=O)(=O)c2ccc(F)cc2)C(C)N1C(=O)N1CCOCC1 (stereo not drawn)	0.86	0.95	5	14	.	.
CN(CC(=O)Nc1ccc(SC(F)F)cc1)C1CCCCC1	1	1.2	-20	-3	0.8	17
COc1ccc(C)cc1NC(C)C(=O)NC(=O)NC1CCCCC1 (stereo not drawn)	1.1	0.98	2	-10	.	.
O=C(CSc1nnc2ccccn12)NNC(=O)c1ccccc1F	1.1	1	-2	-7	.	.
Cc1ccc(S(=O)(=O)N2CCCCC2)cc1C(=O)OC(C)C(=O)NCC1CCCCC1 (stereo not drawn)	0.92	1	-1	8	.	.
COc1cccc(-c2cnc(NCc3cc(Cl)ccc3O)n2C)c1	0.79	0.96	4	21	2.2*	-117
CC(=O)c1ccc(C(=O)N2CCCC(CCC(=O)N(C)CCc3ccccn3)C2)s1 (stereo not drawn)	1.2	0.97	3	-17	1	-4
CC(=O)N/N=C/c1cc(C)n(-c2ccc(Br)cc2)c1C	1.1	1.1	-10	-14	1.2	-16
Cc1cc(C)nc(/N=C(\N)Nc2ccc(OCc3ccccc3)cc2)n1	2.1*	1.7	-70	-108	6.2*	i
COc1ccc(C2=NOC(Cn3nc(-c4ccccc4)cc3C(=O)NCc3ccccc3OC)C2)cc1 (stereo not drawn)	1	2.1*	-107	0	.	.
O=C(Nc1cccc(Cl)c1)N1CCN2C(=O)c3ccccc3C12c1ccccc1 (stereo not drawn)	0.83	2.1*	-108	17	1.1	-8
CCn1nc(C)c(/C=N\NC(=O)c2ccc3c(c2)OCO3)c1C	1.1	0.95	5	-7	1	4
